In ChEMBL document CHEMBL2413035, “Synthesis and biological activity of benzo-fused 7-deazaadenosine analogues. 5- and 6-substituted 4-amino- or 4-alkylpyrimido[4,5-b]indole ribonucleosides” (Bioorg Med Chem, 2013):
Calls of active or inactive are those of the source. The rule behind the calls is not given here.

Assays:
HepG2 = assay: Cytotoxicity against human HepG2 cells after 3 days by XTT assay; type: functional, cell-based; conditions: for IC50: HepG2, 72 h
Outline: (§1)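 ATCC lines HL60, HeLa S3, CCRF-CEM and HepG2 exposed to compound for 3 days. Viability read by metabolic XTT tetrazolium reduction.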

Hepatitis C virus [1] = assay: Antiviral activity against HCV 1A infected in […] cells; type: functional, organism-based, Hepacivirus hominis; conditions: subtype 1a
[2] = Cytotoxicity against human […] cells infected with HCV 1B; type: cell-based
Hepatitis C virus [3] = assay: Antiviral activity against HCV 1B infected in […] cells; type: functional, organism-based, Hepacivirus hominis; conditions: genotype 1b
Hepatitis C virus [4] = assay: Antiviral activity against HCV 2A infected in […] cells; type: functional, organism-based, Hepacivirus hominis; conditions: genotype 2a
[5] = Cytotoxicity against human […] cells infected with HCV 2A; type: cell-based
[6] = Selectivity index, ratio of CC50 for african green monkey Vero cells to EC50 for Dengue virus 2 infected in Vero cells; type: toxicity, cell-based; conditions: read-out: Ratio CC50/EC50
[7] = Cytotoxicity against african green monkey Vero cells after 48 hrs by XTT assay; type: cell-based; conditions: chlorocebus sabaeus
Outline: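 Vero monolayers incubated with serial compound dilutions for 48 h. XTT added for 4 h, and formazan quantified spectrophotometrically. CC50, the 50% cytotoxic concentration, derived by nonlinear regression.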

[8] = Cytotoxicity against human […] cells infected with HCV 1A; type: cell-based
HL-60 = assay: Cytotoxicity against human HL60 cells after 3 days by XTT assay; type: functional, cell-based; conditions: for IC50: HL-60, 72 h; outline: as §1
dengue virus type 2 = assay: Antiviral activity against Dengue virus 2 infected in Vero cells after 3 days by fluorescence microscopy; type: functional, organism-based; conditions: 72 h
Outline: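 Vero cells, 20,000/well, seeded the day before in DMEM with L-glutamine, 2% FBS and penicillin/streptomycin. Two-fold serial compound dilutions added in triplicate; DENV-2 added 1 h later at MOI 0.3 IU/cell. Incubated 3 days at 37 °C, 5% CO2. Cells fixed and permeabilized, then stained with DENV-2-specific antibody and Cy3 anti-mouse IgG. Imaged by fluorescence microscopy; EC50 by nonlinear regression.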

CCRF-CEM = assay: Cytotoxicity against human CCRF-CEM cells after 3 days by XTT assay; type: functional, cell-based; conditions: for IC50: 72 h; outline: as §1
[9] = (§2) Cytotoxicity against human HeLaS3 cells after 3 days by XTT assay; type: functional, cell-based; conditions: HeLa S3, 72 h; outline: as §1
HeLa S3 = assay: as §2; type: functional, cell-based; outline: as §1

Structure (SMILES) | IC50 (HepG2) | EC50 (Hepatitis C virus [1]) | CC50 [2] | EC50 (Hepatitis C virus [3]) | EC50 (Hepatitis C virus [4]) | CC50 [5] | selectivity ratio [6] | CC50 at 48 h [7] | CC50 [8] | IC50 (HL-60) | EC50 (dengue virus type 2) | IC50 (CCRF-CEM) | IC50 [9] | Activity (HepG2) | Activity (HL-60) | Activity (CCRF-CEM) | Activity (HeLa S3)
Nc1ncnc2c1c1cc(-c3cc4ccccc4o3)ccc1n2[C@@H]1O[C@H](CO)[C@@H](O)[C@H]1O | 60 µM | 6.13 µM | 28 µM | 4.83 µM | 8.77 µM | 18 µM | > 6.5 | > 100 µM | 14.5 µM | 87 µM | 15.4 µM | 32 µM | 93 µM |  |  |  | 
Nc1ncnc2c1c1cc(Cl)ccc1n2[C@@H]1O[C@H](CO)[C@@H](O)[C@H]1O |  |  |  |  |  |  |  |  |  |  |  |  |  | inactive | inactive | inactive | inactive
CN(C)c1ncnc2c1c1ccccc1n2[C@@H]1O[C@H](CO)[C@@H](O)[C@H]1O |  | 21.3 µM | > 44 µM | 7.07 µM | > 44 µM | > 44 µM |  |  | > 44 µM |  |  |  |  | inactive | inactive | inactive | inactive
OC[C@H]1O[C@@H](n2c3ccccc3c3c(C4CC4)ncnc32)[C@H](O)[C@@H]1O |  |  |  |  |  |  |  |  |  |  |  |  |  | inactive | inactive | inactive | inactive
Nc1ncnc2c1c1cc(-c3cccs3)ccc1n2[C@@H]1O[C@H](CO)[C@@H](O)[C@H]1O |  | 10 µM | > 44 µM | 8.75 µM | 24.9 µM | > 44 µM |  |  | 18.1 µM |  |  |  |  | inactive | inactive | inactive | inactive
Nc1ncnc2c1c1cc(-c3ccccc3)ccc1n2[C@@H]1O[C@H](CO)[C@@H](O)[C@H]1O |  |  |  |  |  |  |  |  |  |  |  |  |  | inactive | inactive | inactive | inactive
Nc1ncnc2c1c1cc(-c3ccco3)ccc1n2[C@@H]1O[C@H](CO)[C@@H](O)[C@H]1O |  |  |  |  |  |  |  |  |  |  |  |  |  | inactive | inactive | inactive | inactive
Nc1ncnc2c1c1ccccc1n2[C@@H]1O[C@H](CO)[C@@H](O)[C@H]1O |  | 30.6 µM | > 44 µM | 11.1 µM | > 44 µM | > 44 µM | 1.1 | 43.5 µM | > 44 µM |  | 39.6 µM |  |  | inactive | inactive | inactive | inactive
Cc1ncnc2c1c1ccccc1n2[C@@H]1O[C@H](CO)[C@@H](O)[C@H]1O | 15 µM | 0.56 µM | > 44 µM | 0.34 µM | > 44 µM | > 44 µM |  |  | > 44 µM | 54 µM |  | 82 µM | 11 µM |  |  |  | 
Nc1ncnc2c1c1c(-c3ccco3)cccc1n2[C@@H]1O[C@H](CO)[C@@H](O)[C@H]1O |  |  |  |  |  |  |  |  |  |  |  |  |  | inactive | inactive | inactive | inactive
C[n+]1cnc2c(c1N)c1ccccc1n2[C@@H]1O[C@H](CO)[C@@H](O)[C@H]1O |  |  |  |  |  |  |  |  |  |  |  |  |  | inactive | inactive | inactive | inactive
Nc1ncnc2c1c1c(-c3ccsc3)cccc1n2[C@@H]1O[C@H](CO)[C@@H](O)[C@H]1O |  |  |  |  |  |  |  |  |  |  |  |  |  | inactive | inactive | inactive | inactive
CCCCc1cccc2c1c1c(N)ncnc1n2[C@@H]1O[C@H](CO)[C@@H](O)[C@H]1O |  | > 44 µM | > 44 µM | 8.81 µM | > 44 µM | > 44 µM | 4.3 | 62.9 µM | > 44 µM |  | 14.8 µM |  |  | inactive | inactive | inactive | inactive
Nc1ncnc2c1c1cc(-c3ccoc3)ccc1n2[C@@H]1O[C@H](CO)[C@@H](O)[C@H]1O |  |  |  |  |  |  |  |  |  |  |  |  |  | inactive | inactive | inactive | inactive
Nc1ncnc2c1c1c(Cl)cccc1n2[C@@H]1O[C@H](CO)[C@@H](O)[C@H]1O | 21 µM | 0.53 µM | 1.71 µM | 0.32 µM | 1.28 µM | 1.66 µM | 1.3 | 1.14 µM | 1.16 µM | 17 µM | 0.85 µM | 12 µM | 21 µM |  |  |  | 
Nc1ncnc2c1c1cc(-c3ccsc3)ccc1n2[C@@H]1O[C@H](CO)[C@@H](O)[C@H]1O |  | 10.1 µM | 25.6 µM | 7.38 µM | 13.8 µM | 30.2 µM | 2.5 | 46.3 µM | 17.3 µM |  | 18.8 µM |  |  | inactive | inactive | inactive | inactive
Nc1ncnc2c1c1c(-c3ccccc3)cccc1n2[C@@H]1O[C@H](CO)[C@@H](O)[C@H]1O |  |  |  |  |  |  |  |  |  |  |  |  |  | inactive | inactive | inactive | inactive
